Data on seven compounds can be found in ChEMBL document CHEMBL1154353, “Stereoselective behavior of the functional diltiazem analogue 1-[(4-chlorophenyl)sulfonyl]-2-(2-thienyl)pyrrolidine, a new L-type calcium channel blocker” (J Med Chem, 2009).

The structures appear in SMILES notation.

For data set [1], the system named is Ileum. The data set can be described thus: Muscle relaxant activity in 80 mM K+-depolarized guinea pig ileum longitudinal smooth muscle assessed as inhibition of calcium-induced contraction at 5 uM. The class given is functional, Cavia porcellus. The method, boiled down: (§1)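 Guinea pig ileum longitudinal smooth muscle, 2 cm segments under 300-400 mg resting tension. Isometric recording in PSS, washed every 20 min for 1 h, then depolarized with 80 mM K+. Compounds added cumulatively in DMSO. Reported as % inhibition of calcium-induced contraction. IC50 from log concentration-response curves by Probit analysis.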

Data set [2] relates to Aorta. Kind of data set: Vasorelaxant activity in 80 mM K+-depolarized guinea pig thoracic aortic strip assessed as inhibition of calcium-induced contraction at 100 uM. The class given is functional, Cavia porcellus. In outline: (§2)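 Helicoidal guinea pig aortic strips in PSS at 35 °C, contracted with 80 mM KCl (equimolar substitution for Na+), plateau reached in about 45 min. Cumulative concentrations 0.1-500 μM in DMSO vehicle. Reported as % inhibition of contraction. IC50 by Probit analysis from log concentration-response curves (n = 6-8), not calculated when maximum effect was <50%.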

Data set [3] deals with Aorta. Kind of data set: Vasorelaxant activity in 80 mM K+-depolarized guinea pig thoracic aortic strip assessed as inhibition of calcium-induced contraction. The class given is functional, tissue-based. To be noted: Cavia porcellus. The method, boiled down: as §2
Data set [4] concerns the target T1, Voltage-gated L-type calcium channel (Rattus norvegicus, UniProt P22002+Q02485+P27732). Kind of data set: Blockade of L-type calcium channel in Wistar rat tail artery smooth muscle cells assessed as inhibition of peak L-type barium current by whole cell patch clamp method.
Data set [5] in a line: Negative inotropic activity in guinea pig left atrium assessed as decrease in atrial tension. The class given is functional, tissue-based. To be noted: Cavia porcellus, Cardiac atrium. In outline:
(§3)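 Isolated guinea pig left atria paced at 1 Hz (0.6-0.8 ms pulses, about 50% threshold voltage) in PSS at 35 °C, pH 7.4, gassed 95% O2-5% CO2. Isometric tension recorded after 45-60 min stabilization. Cumulative concentrations 0.1-100 μM, DMSO ≤0.3%. Reported as % decrease in developed tension vs control (n = 4-6). EC50 by Probit analysis (n = 6-8), not calculated when maximum effect was <50%.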

In data set [6] the test system is Ileum. The data set can be described thus: Muscle relaxant activity in 80 mM K+-depolarized guinea pig ileum longitudinal smooth muscle assessed as inhibition of calcium-induced contraction. It counts as functional, tissue-based. Conditions: Cavia porcellus. The method, boiled down:
as §1

Data set [7] is described as follows: Negative inotropic activity in guinea pig left atrium assessed as decrease in atrial tension at 10 uM relative to control. The arrangement: scale not given: the % may be the effect or the level left. It counts as functional, Cavia porcellus, Cardiac atrium. In outline: as §3
Data set [8] can be described thus: Negative chronotropic activity in guinea pig right atrium assessed as decrease in atrial rate at 50 uM relative to control. It counts as functional, Cavia porcellus, Cardiac atrium. The arrangement: scale not given: the % may be the effect or the level left. In outline:
(§4)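 Spontaneously beating guinea pig right atria in PSS at 35 °C, pH 7.4, 95% O2-5% CO2, pretreatment rate 170-195 beats/min. Cumulative concentrations 0.1-100 μM, each added at steady state, DMSO ≤0.3%. Reported as % decrease in atrial rate vs control, n = 6-8.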

Data set [9] in a line: Negative chronotropic activity in guinea pig right atrium assessed as decrease in atrial rate at 100 uM relative to control. The class given is functional, Cavia porcellus, Cardiac atrium. The arrangement: scale not given: the % may be the effect or the level left. In outline: as §4
Data set [10] deals with Ileum. The data set can be described thus: Muscle relaxant activity in 80 mM K+-depolarized guinea pig ileum longitudinal smooth muscle assessed as inhibition of calcium-induced contraction at 10 uM. The class given is functional, Cavia porcellus. In outline:
as §1

A short description of data set [11]: Negative inotropic activity in guinea pig left atrium assessed as decrease in atrial tension at 100 uM relative to control. It counts as functional, Cavia porcellus, Cardiac atrium. Set-up: scale not given: the % may be the effect or the level left. The method, boiled down:
as §3

Data set [12] has as its target T1, Voltage-gated L-type calcium channel. Kind of data set: Displacement of [3H]diltiazem from […] binding site of L-type calcium channel in Wistar rat cardiomyocytes by liquid scintillation counting. The class given is cell-based. In outline: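 Thawed rat cardiomyocytes (200 μg), isolated by collagenase/dispase perfusion and pooled from at least two animals. Incubated with 5 nM [3H]diltiazem and unlabeled ligand (0.1 nM to 100 μM) in 50 mM Tris pH 7.4, 25 °C, 90 min. Reaction stopped by filtration through PEI-soaked GF/B filters, then scintillation counting. Nonspecific binding defined with 100 μM diltiazem. Run in triplicate; sigmoidal fit of % specific binding.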

For data set [13], the system named is Aorta. The data set can be described thus: Ratio of compound IC50 to diltiazem IC50 for vasorelaxant activity in 80 mM K+-depolarized guinea pig thoracic aortic strip. The class given is functional, Cavia porcellus.
Data set [14] is described as follows: Ratio of diltiazem EC50 to compound EC50 for negative inotropic activity in guinea pig left atrium. The class given is functional, Cavia porcellus, Cardiac atrium.

As a reminder, the IC50 is the point on the concentration scale where inhibition reaches its midpoint. Usually EC50 stands for the concentration needed to bring the measured effect to its halfway point. As for `O=S(=O)(c1ccc(Cl)cc1)N1CCC[C@H]1c1cccs1`, the “inhibition (INH)” value in the data set with Ileum [1] came out at 69%; with Aorta [2], 83%. Further, the IC50 in the data set on Aorta [3] is 5160 nM; in data set [4] it was 22200 nM; with Ileum [6] it was 2060 nM. In addition, the EC50 in data set [5] came to 450 nM. The figures for the Activity in data set [7] and in data set [8] were 96% and 7%, respectively.

For `CCO[C@@]1(c2ccc(Br)cc2)SC=C(C)n2c1noc2=O`, the “inhibition (INH)” value with Aorta [2] is given as 11%; in the data set on Ileum [10], 3%. Also, in data set [9], the Activity is listed as 16%. For the same compound, the EC50 in [5] came out at 70 nM.

Consider `O=S(=O)(c1ccc(Cl)cc1)N1CCC[C@@H]1c1cccs1`, for which the “inhibition (INH)” value was determined as 94% with Ileum [1] and 24% in the data set on Aorta [2]. The Activity in data set [11] amounted to 98%; in data set [8], 10%. For the same compound, the IC50 was found to be 27100 nM in [4] and 1070 nM in the data set on Ileum [6]. Besides, the EC50 in data set [5] turned out to be 230 nM.

For the compound `C=CCN(c1ccccc1)S(=O)(=O)c1ccc(Cl)cc1`, the “inhibition (INH)” value in [12] was “Dose-dependent effect”; with Aorta [2], 54%; in the data set on Ileum [10], 83%. Moreover, the Activity in data set [9] turned out to be 5%. For the same compound, the IC50 with Aorta [3] came to 17700 nM; with Ileum [6], 4320 nM. In addition, the “Ratio IC50” value in the data set with Aorta [13] is listed as 6.8. In [14], the “Ratio EC50” value came to 2.5.

For the compound `CSC1=NCCCN1S(=O)(=O)c1ccc(Cl)cc1`, the “inhibition (INH)” value in the data set with Aorta [2] amounted to 57%; in the data set with Ileum [10] it was 83%. Besides, in data set [9], the Activity came out at 5%. Besides, in the data set on Aorta [13], the “Ratio IC50” value worked out at 9.7. Moreover, in the data set with Ileum [6], the IC50 was determined as 14800 nM.

For the compound `O=S(=O)(c1ccc(Cl)cc1)N1CCCC1c1cccs1` (racemic), the “inhibition (INH)” value is recorded as 90% with Ileum [1], 74% in the data set on Aorta [2], 90% in the data set with Ileum [10] and “Dose-dependent effect” in data set [4] (rat). The Activity in data set [9] and in data set [8] was 4% in each case. Moreover, in the data set on Aorta [13], the “Ratio IC50” value worked out at 2.2. For the same compound, the IC50 in data set [4] was determined as 23500 nM; with Ileum [6], 1180 nM. Further, the “Ratio EC50” value in data set [14] worked out at 2.5.

Take `COc1ccc([C@@H]2Sc3ccccc3N(CCN(C)C)C(=O)[C@@H]2OC(C)=O)cc1` [DILTIAZEM]: the “inhibition (INH)” value was found to be 88% in the data set with Aorta [2] and 98% with Ileum [10]. In addition, the IC50 in the data set on Aorta [3] amounted to 2600 nM. The EC50 in data set [5] was 790 nM.
